The record followed here is ChEMBL document CHEMBL1133007, “Synthesis and in vitro evaluation of novel morpholinyl- and methylpiperazinylacyloxyalkyl prodrugs of 2-(6-methoxy-2-naphthyl)propionic acid (Naproxen) for topical drug delivery” (J Med Chem, 2000).

The structures appear in SMILES notation. Values after ≈ are worked out from the molar mass of the structure shown.

Series [1] in a line: Evaluated for the apparent partition coefficient between 1-octanol and phosphate buffer at pH 5.0. The format is physicochemical. As to conditions: 1-octanol/phosphate buffer. Put shortly:
(§1)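 Shake-flask log Papp at room temperature. Compound in phosphate buffer (pH 5.0 or 7.4) was shaken with buffer-saturated 1-octanol for 30 min (pH 5.0) or 15 min (pH 7.4), and phases were separated by centrifugation. Buffer-phase concentration was measured by HPLC before and after partitioning.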

A short description of series [2]: Evaluated for 50% hydrolysis rate in 80% human serum at a pH of 7.4. The format is ADME. As to conditions: pH 7.4. Put shortly:
(§2)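 Human serum diluted to 80% with 0.16 M phosphate buffer pH 7.4, 37 °C. Prodrug dissolved in buffer, then preheated serum added. Aliquots were quenched in ethanol and centrifuged, and the supernatant was analysed by HPLC for remaining prodrug and released naproxen. Pseudo-first-order t1/2 came from the slope of log remaining prodrug vs time. f50% is the time at which 50% of total naproxen formed. Mean of n = 2.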

Series [3] is filed under the species Homo sapiens. Put plainly: Evaluated for the Steady-state fluxes (Jss) for delivery of total Naproxen species through excised human skin in Vitro in Isotonic phosphate buffer (0.05 M) at pH 7.4. In kind it is ADME. A digest of the protocol: (§3)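 Excised postmortem human skin, epidermis heat-separated (60 °C water, 2 min), dried, frozen, then rehydrated and mounted in Franz-type diffusion cells (area 0.71 cm2). Donor was a saturated suspension in 0.05 M phosphate buffer at the stated pH. Receptor was isotonic 0.05 M phosphate pH 7.4, stirred at 37 °C and sampled at intervals. Total naproxen, intermediate and prodrug were measured by HPLC. Jss is the steady-state slope per area; mean ± SE, n = 3-12.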

Series [4] can be described thus: Evaluated for 50% hydrolysis rate in phosphate buffer at 5.0 at 37 degrees C. The format is ADME. As to conditions: pH 5. A digest of the protocol:
(§4)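 Chemical stability in phosphate buffer (0.16 M, ionic strength 0.5) at pH 7.4 or 5.0, in a 37 °C thermostatted water bath. Samples were taken at intervals and analysed by HPLC for remaining prodrug. Pseudo-first-order t1/2 was calculated from the slope of the linear part of log remaining prodrug vs time.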

Series [5] in a line: Evaluated for the time by which 50% of total naproxen is formed in 80% human serum at a pH of 7.4. In kind it is ADME. As to conditions: pH 7.4. Put shortly:
as §2

For series [6], the species on record is Homo sapiens. Put plainly: Evaluated for the Steady-state fluxes (Jss) for delivery of total Naproxen species through excised human skin in vitro in Isotonic phosphate buffer (0.05 M) at pH 5.0. The format is ADME. Put shortly:
as §3

A short description of series [7]: Evaluated for the apparent partition coefficient between 1-octanol and phosphate buffer at pH 7.4. In kind it is physicochemical. As to conditions: 1-octanol/phosphate buffer. Put shortly:
as §1

The nature of series [8]: Evaluated for the solubility in aqueous solution at pH 7.4. In kind it is ADME. Put shortly:
(§5)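 Excess compound was stirred in 0.16 M phosphate buffer at room temperature, 60 min at pH 5.0 or 30 min at pH 7.4, with pH held constant. The mixture was filtered (0.45 µm) and the filtrate quantified by reversed-phase HPLC.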

Series [9] can be described thus: Evaluated for the solubility in aqueous solution at pH 5.0. The format is ADME. A digest of the protocol:
as §5

Series [10] in a line: Evaluated for 50% hydrolysis rate in phosphate buffer at pH 7.4 at 37 degrees C. The format is ADME. A digest of the protocol: as §4
Series [11] can be described thus: Evaluated for the hydrolysis rate in 80% human serum (mean; n=2) at a pH of 7.4. In kind it is ADME. As to conditions: pH 7.4. A digest of the protocol: as §2
Series [12] is described as follows: Evaluated for the hydrolysis rate in phosphate buffer at pH 7.4 at 37 degrees Centigrade. The format is ADME. Put shortly:
as §4

Series [13] in a line: Evaluated for the hydrolysis rate in phosphate buffer at 5.0 at 37 degrees Centigrade. The format is ADME. As to conditions: pH 5. Put shortly:
as §4

The species entered for series [14] is Homo sapiens. Description: Evaluated for the Steady-state fluxes (Jss) for delivery of total Naproxen species through excised human skin in vitro in isotonic phosphate buffer (0.05 M) at pH 5.0. The format is ADME. A digest of the protocol: as §3
For series [15], the species on record is Homo sapiens. Put plainly: Evaluated for the Steady-state fluxes (Jss) for delivery of total Naproxen species through excised human skin in vitro in isotonic phosphate buffer (0.05 M) at pH 7.4. The format is ADME. A digest of the protocol: as §3
The species entered for series [16] is Homo sapiens. Description: Evaluated for the Steady-state fluxes (Jss) for delivery of total Naproxen species through excised human skin in Vitro in Isotonic phosphate buffer (0.05 M) at pH 5.0. The format is ADME. Put shortly: as §3

On to `COc1ccc2cc(C(C)C(=O)OCCCCOC(=O)CCCN3CCN(C)CC3)ccc2c1` (configuration not stated), for which the log distribution coefficient (logD) in [1] worked out at 1.41; in series [7] it was 2.69. In addition, the values for the half-life in [2], in series [4] and in series [10] were 0.0167 h, 893 h and 48 h, respectively. Also, the values for the Jss in series [3] and in series [6] were 13.2 nM hr-1 cm**-2 and 1.2 nM hr-1 cm**-2, respectively. In series [5], this compound registered a 50% naproxen formed of 3 min. Besides, the solubility in series [8] is 50 mM (≈ 23500 µg/mL); in series [9], 61 mM (≈ 28700 µg/mL).
As for `COc1ccc2cc(C(C)C(=O)OCCCCOC(=O)CN3CCOCC3)ccc2c1` (configuration not stated), in series [2], the half-life was determined as 0.217 h. In addition, the 50% naproxen formed in [5] was 11 min.
For `COc1ccc2cc(C(C)C(=O)OCCCCOC(=O)CCN3CCN(C)CC3)ccc2c1` (configuration not stated), the half-life is 4 min in series [11], 16.8 h in series [12] and 432 h in [13]. The values for the log distribution coefficient (logD) in [1] and in series [7] were 1.2 and 3.04, respectively. The same compound registered a 50% naproxen formed in [5] of 5 min. Besides, the figures for the Jss in series [14] and in series [15] were 0.6 nM hr-1 cm**-2 and 7.7 nM hr-1 cm**-2, respectively. The solubility amounted to 432 mM (≈ 197000 µg/mL) in series [8] and 142 mM (≈ 64700 µg/mL) in series [9].
For `COc1ccc2cc(C(C)C(=O)OCCOC(=O)CN3CCOCC3)ccc2c1` (configuration not stated), the figures for the logD in series [1] and in series [7] were 2.62 and 2.14, respectively. Also, the half-life in [2] was 0.333 h; in [4], 161 h; in series [10], 33.6 h. This compound yielded a 50% naproxen formed in [5] of 25 min. Further, the values for the Jss in series [14] and in series [15] were 0.6 nM hr-1 cm**-2 and 0.7 nM hr-1 cm**-2, respectively. For the same compound, the solubility in series [8] stood at 0.07 mM (≈ 28.1 µg/mL); in series [9], 0.05 mM (≈ 20.1 µg/mL).
In the case of `COc1ccc2cc(C(C)C(=O)OCCOC(=O)CN3CCN(C)CC3)ccc2c1` (configuration not stated), the figures for the pH-dependent lipophilicity (logD) in [1] and in series [7] were 0.43 and 1.16, respectively. For the same compound, the Jss worked out at 2.2 nM hr-1 cm**-2 in series [16] and 24.6 nM hr-1 cm**-2 in series [3]. Besides, the half-life was 0.433 h in series [2], 1600 h in series [4] and 57.6 h in [10]. For the same compound, the 50% naproxen formed in series [5] was 22 min. The solubility in [8] is 4.1 mM (≈ 1700 µg/mL); in series [9], 5.3 mM (≈ 2200 µg/mL).
Consider `COc1ccc2cc(C(C)C(=O)OCCCCOC(=O)CN3CCN(C)CC3)ccc2c1` (configuration not stated), for which the logD in series [1] came to 0.94; in series [7], 1.3. Also, the values for the Jss in [16] and in [3] were 0.2 nM hr-1 cm**-2 and 7.2 nM hr-1 cm**-2, respectively. Besides, the half-life in series [2] was 0.05 h; in series [4], 1920 h; in series [10], 182 h. Besides, in series [5], the 50% naproxen formed was 7 min. Moreover, the values for the solubility in series [8] and in [9] were 8.8 mM (≈ 3890 µg/mL) and 16.2 mM (≈ 7170 µg/mL), respectively.

As usually defined, the logD is lipophilicity at a set pH, counting ionised and neutral species. For orientation: half-life means how long it takes for the measured level to halve. Lower therefore signals fast loss. As usually defined, the solubility is the dissolved amount per volume that the medium holds. High values mean much dissolved substance, low ones little dissolved substance.
